ChEMBL document CHEMBL4251654, “Structure-based design of human immuno- and constitutive proteasomes inhibitors” (Eur J Med Chem, 2018)

Assays:
[1] = biological target: T1, Proteasome Macropain subunit MB1 (Homo sapiens, UniProt P28074); test: Inhibition of human 20S constitutive proteasome beta-5 using Suc-LLVY-AMC as substrate incubated for 15 mins measured for 45 mins by fluorescence assay
T1 sequence (P28074 whole entry): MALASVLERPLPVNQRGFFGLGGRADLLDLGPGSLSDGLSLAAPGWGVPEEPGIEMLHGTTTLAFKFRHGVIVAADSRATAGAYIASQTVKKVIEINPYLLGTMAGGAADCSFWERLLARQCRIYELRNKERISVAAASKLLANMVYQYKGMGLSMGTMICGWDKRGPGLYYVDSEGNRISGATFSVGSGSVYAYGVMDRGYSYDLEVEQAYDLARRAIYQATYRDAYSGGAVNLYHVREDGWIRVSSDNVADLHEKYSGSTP
Outline: (§1)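 Human 20S cCP or iCP (0.3 nM) was exposed to compound (0.001-50 μM) for 15 min in pH 8 buffer of 20 mM Tris-HCl, 10% glycerol, 0.01% SDS, 2% DMSO. Suc-LLVY-AMC at 20 μM followed. Fluorescence (ex 360/em 460 nm) was read 45 min at 37 °C versus untreated enzyme.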

[2] = biological target: T2, Proteasome subunit beta type-8 (Homo sapiens, UniProt P28062); test: Inhibition of human 20S immunoproteasome beta-5 using Suc-LLVY-AMC as substrate incubated for 15 mins measured for 45 mins by fluorescence assay; outline: as §1
T2 sequence (P28062 whole entry): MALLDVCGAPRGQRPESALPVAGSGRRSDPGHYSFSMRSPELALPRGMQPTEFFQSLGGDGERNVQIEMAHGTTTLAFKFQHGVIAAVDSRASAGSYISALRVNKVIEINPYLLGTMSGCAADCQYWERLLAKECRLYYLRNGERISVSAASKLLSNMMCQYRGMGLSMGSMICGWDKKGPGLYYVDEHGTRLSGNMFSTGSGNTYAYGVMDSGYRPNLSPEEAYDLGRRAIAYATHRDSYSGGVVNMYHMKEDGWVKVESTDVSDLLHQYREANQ

[3] = biological target: T3, Proteasome Macropain subunit MB1 (Homo sapiens) (UniProt P28074); test: Inhibition of human 20S constitutive proteasome beta-5 at 50 uM using Suc-LLVY-AMC as substrate incubated for 15 mins measured for 45 mins by fluorescence assay relative to control; outline: as §1
T3 sequence (whole entry): T1 sequence (P28074 whole entry)

[4] = biological target: T4, Proteasome subunit beta type-8 (Homo sapiens) (UniProt P28062); test: Inhibition of human 20S immunoproteasome beta-5 at 50 uM using Suc-LLVY-AMC as substrate incubated for 15 mins measured for 45 mins by fluorescence assay relative to control; outline: as §1
T4 sequence (whole entry): T2 sequence (P28062 whole entry)

[5] = biological target: T5, Proteasome subunit beta type-9 (Homo sapiens, UniProt P28065); test: Inhibition of human 20S immunoproteasome beta-1 using Ac-PAL-AMC as substrate incubated for 15 mins measured for 45 mins by fluorescence assay
T5 sequence (P28065 whole entry): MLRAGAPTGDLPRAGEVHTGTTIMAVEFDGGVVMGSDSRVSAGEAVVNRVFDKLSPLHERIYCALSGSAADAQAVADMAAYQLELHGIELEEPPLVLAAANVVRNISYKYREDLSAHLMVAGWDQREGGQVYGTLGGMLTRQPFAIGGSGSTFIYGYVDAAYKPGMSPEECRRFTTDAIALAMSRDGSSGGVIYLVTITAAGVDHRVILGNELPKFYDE
Outline: (§2)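 Human 20S immunoproteasome (0.3 nM) was given 15 min with compound (0.001-50 μM) in pH 8 buffer of 20 mM Tris-HCl, 10% glycerol, 0.01% SDS, 2% DMSO. Ac-PAL-AMC at 50 μM was the substrate. Fluorescence (ex 360/em 460 nm) was followed 45 min at 37 °C relative to control.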

[6] = biological target: T6, Proteasome component C5 (Homo sapiens) (UniProt P20618); test: Inhibition of human 20S constitutive proteasome beta-1 at 50 uM using Z-LLE-betaNA as substrate incubated for 15 mins measured for 45 mins by fluorescence assay relative to control
T6 sequence (whole entry): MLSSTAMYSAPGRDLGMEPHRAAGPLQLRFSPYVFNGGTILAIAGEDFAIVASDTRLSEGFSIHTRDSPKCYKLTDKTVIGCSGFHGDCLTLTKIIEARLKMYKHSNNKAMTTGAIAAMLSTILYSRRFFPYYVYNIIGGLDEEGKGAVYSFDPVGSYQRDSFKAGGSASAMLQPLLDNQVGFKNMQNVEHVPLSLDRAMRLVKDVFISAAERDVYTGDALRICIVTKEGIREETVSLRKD
Outline: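 Human 20S constitutive proteasome, 0.3 nM, was preincubated 15 min with compound (0.001-50 μM) in pH 8 Tris-HCl 20 mM, 10% glycerol, 0.01% SDS, 2% DMSO. Z-LLE-βNA at 50 μM was added. βNA fluorescence (ex 340/em 404 nm) was monitored 45 min at 37 °C against an untreated control.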

[7] = biological target: T7, Proteasome subunit beta type-9 (Homo sapiens) (UniProt P28065); test: Inhibition of human 20S immunoproteasome beta-1 at 50 uM using Ac-PAL-AMC as substrate incubated for 15 mins measured for 45 mins by fluorescence assay relative to control; outline: as §2
T7 sequence (whole entry): T5 sequence (P28065 whole entry)

[8] = biological target: T8, Proteasome subunit beta type-10 (Homo sapiens, UniProt P40306); test: Inhibition of human 20S immunoproteasome beta-2 using BocLRR-AMC as substrate incubated for 15 mins measured for 45 mins by fluorescence assay
T8 sequence (P40306 whole entry): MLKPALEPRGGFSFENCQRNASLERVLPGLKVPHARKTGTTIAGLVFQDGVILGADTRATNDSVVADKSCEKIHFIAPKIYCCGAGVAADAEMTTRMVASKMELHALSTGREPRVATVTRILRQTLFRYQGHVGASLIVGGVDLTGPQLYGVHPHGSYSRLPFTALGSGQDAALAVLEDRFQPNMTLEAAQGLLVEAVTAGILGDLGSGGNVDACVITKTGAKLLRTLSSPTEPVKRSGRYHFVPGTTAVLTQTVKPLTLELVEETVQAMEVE

[9] = biological target: Proteasome Macropain subunit (Homo sapiens) (UniProt P49721); test: Inhibition of human 20S constitutive proteasome beta-2 at 50 uM using BocLRR-AMC as substrate incubated for 15 mins measured for 45 mins by fluorescence assay relative to control
Outline: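 Purified human 20S proteasome (cCP or iCP), 0.3 nM, preincubated 15 min with compound (0.001-50 μM) in pH 8 buffer of 20 mM Tris-HCl, 10% glycerol, 0.005% Triton X-100, 2% DMSO. Then Boc-LRR-AMC at 50 μM was added. AMC fluorescence (ex 360/em 460 nm) was followed 45 min at 37 °C. Activity is relative to an untreated control.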

[10] = biological target: T9, Proteasome subunit beta type-10 (Homo sapiens) (UniProt P40306); test: Inhibition of human 20S immunoproteasome beta-2 at 50 uM using BocLRR-AMC as substrate incubated for 15 mins measured for 45 mins by fluorescence assay relative to control
T9 sequence (whole entry): T8 sequence (P40306 whole entry)

Huh-7 = test: Cytotoxicity against human HuH7 cells assessed as reduction in cell viability after 48 hrs by Hoechst 33342 staining based HCS assay; assay type: functional; conditions: huh-7
Outline: (§3)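 Cells were grown at 37 °C, 5% CO2 in medium with 10% FBS, 1% penicillin-streptomycin, 2 mM glutamine: DMEM for HuH7, MDA-MB-231 and fibroblasts, EMEM for Caco2, McCoy's for HCT116, RPMI for PC3 and NCI-H727. 4000 cells/well were seeded and dosed 24 h later at 0.1-25 μM final, from DMSO stocks. After 48 h they were fixed in ethanol/acetic acid and Hoechst-stained nuclei were counted by imaging. Survival is relative to DMSO. EC50 came from dose-response curves.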

Caco-2 = test: Cytotoxicity against human Caco2 cells assessed as reduction in cell viability after 48 hrs by Hoechst 33342 staining based HCS assay; assay type: functional; outline: as §3
MDA-MB-231 = test: Cytotoxicity against human MDA-MB-231 cells assessed as reduction in cell viability after 48 hrs by Hoechst 33342 staining based HCS assay; assay type: functional; outline: as §3
HCT-116 = test: Cytotoxicity against human HCT116 cells assessed as reduction in cell viability after 48 hrs by Hoechst 33342 staining based HCS assay; assay type: functional; outline: as §3
PC-3 = test: Cytotoxicity against human PC3 cells assessed as reduction in cell viability after 48 hrs by Hoechst 33342 staining based HCS assay; assay type: functional; outline: as §3
NCI-H727 = test: Cytotoxicity against human NCI-H727 cells assessed as reduction in cell viability after 48 hrs by Hoechst 33342 staining based HCS assay; assay type: functional; outline: as §3
MCF7 = test: Cytotoxicity against human MCF7 cells assessed as reduction in cell viability after 48 hrs by Hoechst 33342 staining based HCS assay; assay type: functional
Fibroblast = test: Cytotoxicity against human fibroblasts assessed as reduction in cell viability at 25 uM after 48 hrs by Hoechst 33342 staining based HCS assay
[11] = Homo sapiens, MDA-MB-231, 48 h, read-out: EC50
[12] = Homo sapiens, HCT-116, 48 h, read-out: EC50
[13] = Homo sapiens, PC-3, 48 h, read-out: EC50
[14] = Homo sapiens, MCF7, 48 h, read-out: EC50
[15] = Homo sapiens, Caco-2, 48 h, read-out: EC50

Sequence of Proteasome Macropain subunit (Homo sapiens) (P49721 whole entry): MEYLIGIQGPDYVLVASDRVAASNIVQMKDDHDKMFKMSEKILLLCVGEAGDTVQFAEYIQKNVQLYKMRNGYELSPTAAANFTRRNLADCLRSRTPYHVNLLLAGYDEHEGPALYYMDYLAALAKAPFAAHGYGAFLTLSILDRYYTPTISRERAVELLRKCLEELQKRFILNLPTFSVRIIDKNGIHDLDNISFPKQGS

SMILES | IC50 [1] [nM] | IC50 [2] [nM] | inhibition [3] [%] | inhibition [4] [%] | IC50 [5] [µM] | inhibition [6] [%] | inhibition [7] [%] | IC50 [8] [µM] | inhibition [9] [%] | inhibition [10] [%] | EC50 (Huh-7) | EC50 (Caco-2; caco-2) | EC50 (MDA-MB-231; [11]) [µM] | EC50 (HCT-116; [12]) [µM] | EC50 (PC-3; [13]) [µM] | EC50 (NCI-H727; nci-h727) | EC50 (MCF7; [14]) [µM] | Activity (Fibroblast) | also measured
C[C@H](NC(=O)c1ccc(OCc2ccccc2)cc1)C(=O)N[C@@H](C[C@]1(O)C(=O)Nc2ccccc21)C(=O)NCc1ccccc1 | 113 | 170 | > 85 | > 85 | 52 | > 85 | > 85 | 28.3 | > 85 | > 85 | Not Active | Not Active | 23 | 10 | 24 | Not Active | 21 | Non-Toxic | 
C[C@H](NC(=O)Cc1cccc(Oc2ccccc2)c1)C(=O)N[C@@H](C[C@]1(O)C(=O)Nc2ccccc21)C(=O)NCc1ccccc1 | 350 | 260 | > 85 | > 85 | 14 | > 85 | > 85 | 14.3 | > 85 | > 85 |  |  |  |  |  |  |  |  | 
C[C@H](NC(=O)[C@H](Cc1ccc(OCc2ccccc2)cc1)NC(=O)OC(C)(C)C)C(=O)N[C@@H](C[C@]1(O)C(=O)Nc2ccccc21)C(=O)NCC(C)(C)C | 11300 | 12600 | > 85 | > 85 | 21 | > 85 | > 85 | 30 | > 85 | > 85 |  |  |  |  |  |  |  |  | 
C[C@@H](O)[C@@H](NC(=O)c1ccc(OCc2ccccc2)cc1)C(=O)N[C@@H](C[C@]1(O)C(=O)Nc2ccccc21)C(=O)NCc1ccccc1 | 7.1 | 10.2 | > 85 | > 85 | 23.8 | > 85 | > 85 | 6.6 | > 85 | > 85 | Not Active |  | 0.7 | 0.2 | 0.4 |  | 0.7 | Non-Toxic | EC50 (Caco-2; [15]): 5 µM; EC50 (NCI-H727; Homo sapiens, NCI-H727, 48 h, read-out: EC50): 2000 nM
CC(C)(C)OC(=O)N[C@@H](Cc1ccc(OCc2ccccc2)cc1)C(=O)N[C@@H](CC(N)=O)C(=O)N[C@@H](C[C@]1(O)C(=O)Nc2ccccc21)C(=O)NCc1ccccc1 | 1480 | 1600 | > 85 | > 85 | 16.1 | > 85 | > 85 |  |  |  | Not Active | Not Active |  |  |  | Not Active |  | Non-Toxic | EC50 (MDA-MB-231; mda-mb-231): Not Active; EC50 (HCT-116; hct-116): Not Active; EC50 (PC-3; pc-3): Not Active; EC50 (MCF7; mcf7): Not Active
C[C@H](NC(=O)[C@H](Cc1ccc(OCc2ccccc2)cc1)NC(=O)OC(C)(C)C)C(=O)N[C@@H](C[C@]1(O)C(=O)Nc2ccccc21)C(=O)NCc1cccc2ccccc12 | 1400 | 1900 | > 85 | > 85 | 2.77 | > 85 | > 85 | 2.7 | > 85 | > 85 |  |  |  |  |  |  |  |  | 
C[C@H](NC(=O)[C@H](Cc1ccc(OCc2ccccc2)cc1)NC(=O)OC(C)(C)C)C(=O)N[C@@H](C[C@]1(O)C(=O)Nc2ccccc21)C(=O)NCc1ccccc1 |  |  |  |  |  |  |  |  |  |  | Not Active | Not Active |  | 32 |  | Not Active | 26 | Non-Toxic | EC50 (MDA-MB-231; mda-mb-231): Not Active; EC50 (PC-3; pc-3): Not Active
C[C@H](O)[C@@H](NC(=O)[C@H](Cc1ccc(OCc2ccccc2)cc1)NC(=O)OC(C)(C)C)C(=O)N[C@@H](C[C@]1(O)C(=O)Nc2ccccc21)C(=O)NCc1ccccc1 | 125 | 200 | > 85 | > 85 | 8.8 | > 85 | > 85 | 5.8 | > 85 | > 85 | Not Active |  | 9 | 9 | 10 | Not Active | 9 | Non-Toxic | EC50 (Caco-2; [15]): 32 µM
